From ChEMBL document CHEMBL3871264, “Design of a novel thiophene inhibitor of 15-lipoxygenase-1 with both anti-inflammatory and neuroprotective properties” (Eur J Med Chem, 2016)
Activity calls are given as the source filed them. No cut-off for these calls is given here.

Tests used:
[1] = target: T1, Polyunsaturated fatty acid lipoxygenase ALOX15 (Homo sapiens, UniProt P16050); experiment: Competitive inhibition of human 15-LOX-1 assessed as reduction in conversion of linoleic acid to 13(S)-HpODE incubated for 10 mins followed by linoleic acid addition by Lineweaver-Burk plot analysis
T1 sequence (P16050 whole entry): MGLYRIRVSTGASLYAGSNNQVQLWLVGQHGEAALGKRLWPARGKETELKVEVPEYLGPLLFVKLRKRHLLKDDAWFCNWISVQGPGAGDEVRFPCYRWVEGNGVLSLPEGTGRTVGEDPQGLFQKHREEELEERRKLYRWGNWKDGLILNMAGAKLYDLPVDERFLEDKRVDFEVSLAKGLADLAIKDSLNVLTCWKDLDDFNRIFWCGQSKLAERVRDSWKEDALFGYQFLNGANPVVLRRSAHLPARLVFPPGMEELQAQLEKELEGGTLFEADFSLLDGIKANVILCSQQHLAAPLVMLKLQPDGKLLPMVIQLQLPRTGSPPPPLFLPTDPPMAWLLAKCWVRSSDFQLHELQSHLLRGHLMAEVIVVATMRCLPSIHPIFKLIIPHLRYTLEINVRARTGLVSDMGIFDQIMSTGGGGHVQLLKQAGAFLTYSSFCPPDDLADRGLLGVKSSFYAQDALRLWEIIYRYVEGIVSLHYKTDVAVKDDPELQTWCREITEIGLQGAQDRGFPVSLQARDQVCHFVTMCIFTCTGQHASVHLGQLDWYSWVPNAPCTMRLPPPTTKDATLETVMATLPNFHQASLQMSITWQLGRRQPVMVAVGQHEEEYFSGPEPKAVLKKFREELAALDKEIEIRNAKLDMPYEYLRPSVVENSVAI

[2] = target: T2, Polyunsaturated fatty acid lipoxygenase ALOX15 (Homo sapiens) (UniProt P16050); experiment: Competitive inhibition of human 15-LOX-1 assessed as apparent Vmax at 5 uM by Lineweaver-Burk plot analysis (reference value: 1.6 +/- 0.2 10^-4abs/s)
T2 sequence (whole entry): T1 sequence (P16050 whole entry)
Outline: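 Purified enzyme activity was read as UV absorbance at 234 nm of the product formed from linoleic acid substrate, in 96-well format. Substrate-dependence runs were done with and without inhibitor. Apparent Km and Vmax were derived from Lineweaver-Burk plots.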

[3] = target: T3, Polyunsaturated fatty acid lipoxygenase ALOX15 (Mus musculus) (UniProt P39654); experiment: Inhibition of 15-LOX-1 in C57bl/6 mouse precision-cut lung slices assessed as reduction in LPS-stimulated IL-6 mRNA expression level at 50 uM incubated for 20 hrs followed by LPS stimulation for 4 hrs in presence of linoleic acid by RT-qPCR analysis
T3 sequence (whole entry): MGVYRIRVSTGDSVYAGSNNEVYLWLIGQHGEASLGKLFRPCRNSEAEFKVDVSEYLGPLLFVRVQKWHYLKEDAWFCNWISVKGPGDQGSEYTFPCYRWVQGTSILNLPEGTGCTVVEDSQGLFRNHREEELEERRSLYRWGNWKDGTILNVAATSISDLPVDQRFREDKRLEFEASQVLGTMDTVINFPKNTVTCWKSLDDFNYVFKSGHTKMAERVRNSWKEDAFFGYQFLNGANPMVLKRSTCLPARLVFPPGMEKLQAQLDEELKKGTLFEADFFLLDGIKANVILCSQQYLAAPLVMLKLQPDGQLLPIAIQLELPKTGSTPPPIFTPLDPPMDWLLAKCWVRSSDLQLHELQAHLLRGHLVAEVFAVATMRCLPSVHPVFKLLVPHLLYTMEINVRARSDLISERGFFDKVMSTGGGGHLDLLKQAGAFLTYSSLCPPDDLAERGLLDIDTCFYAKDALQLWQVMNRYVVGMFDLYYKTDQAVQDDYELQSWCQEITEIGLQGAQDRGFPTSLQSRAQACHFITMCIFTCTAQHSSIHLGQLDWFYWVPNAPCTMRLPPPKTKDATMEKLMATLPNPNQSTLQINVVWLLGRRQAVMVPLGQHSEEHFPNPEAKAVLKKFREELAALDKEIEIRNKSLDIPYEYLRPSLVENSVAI
Outline: (§1)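 Lung slices, 250 μm, were cut from agarose-filled lungs of male C57bl/6 mice aged 8-10 weeks and cultured at 37 °C in 5% CO2 in supplemented DMEM, 3 slices per well. Inhibitor was given for 20 h with 10 μM linoleic acid. For the last 4 h, 10 ng/ml LPS plus 10 ng/ml IFNγ were added. Read-out was RT-qPCR (10 ng cDNA, GAPDH assay included), in duplicate or triplicate wells, as fold change versus LPS/linoleic acid control, with 4-6 independent experiments.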

[4] = target: T3, Polyunsaturated fatty acid lipoxygenase ALOX15 (Mus musculus); experiment: Inhibition of 15-LOX-1 in mouse HT22 cells assessed as inhibition of glutamate-induced lipid peroxidation at 10 uM incubated for 6 to 7 hrs by BODIPY 581/591 C11 staining based FACS analysis; type: cell-based; conditions: HT-22
Outline: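 HT-22 cells were seeded at 5x10^4 per well and incubated overnight. They were then exposed to 4 mM glutamate in DMEM/10% FCS, with or without 10 µM test inhibitor or 1 µM PD146176, for 6-7 h or 14-16 h. Cells were stained with BODIPY 581/591 C11 at 2 µM final for 1 h at 37 °C. The red-to-green fluorescence shift was read by flow cytometry (488 nm excitation). At least 3 experiments were run, each in triplicate.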

[5] = target: T3, Polyunsaturated fatty acid lipoxygenase ALOX15 (Mus musculus); experiment: Inhibition of 15-LOX-1 in mouse HT22 cells assessed as protection against glutamate-induced cell death by measuring increase in cell viability up to 20 uM cotreated with glutamate for 14 to 16 hrs by MTT assay; type: cell-based; conditions: HT-22
Outline: (§2)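 HT-22 cells were seeded at 8x10^3 per well and incubated overnight. They were challenged with 4 mM glutamate in DMEM/10% FCS. Inhibitor was given either with glutamate (1-20 µM; PD146176 at 1 µM) or added at 5 or 10 µM 2, 4, 6 or 8 h after glutamate. After 14-16 h, MTT was added at 0.5 mg/mL for 1 h at 37 °C. Formazan was dissolved in DMSO and read at 570 nm minus 630 nm background, expressed relative to control. Three experiments were run with 6-8 replicates each.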

[6] = target: T3, Polyunsaturated fatty acid lipoxygenase ALOX15 (Mus musculus); experiment: Inhibition of 15-LOX-1 in mouse HT22 cells assessed as protection against glutamate-induced cell impedance at 5 to 10 uM cotreated with glutamate measured for 16 to 20 hrs by real time cell viability assay; type: cell-based; conditions: HT-22
Outline: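 HT-22 cells were seeded at 8x10^3 per well, incubated overnight, then given 4 mM glutamate. Inhibitor was either co-applied (1-20 µM; PD146176 at 1 µM) or added at 10 µM 2, 4, 6 or 8 h after glutamate. Impedance was recorded in real time for 16-20 h, with cell index normalized just before glutamate addition.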

[7] = target: T3, Polyunsaturated fatty acid lipoxygenase ALOX15 (Mus musculus); experiment: Inhibition of 15-LOX-1 in C57bl/6 mouse precision-cut lung slices assessed as reduction in LPS-stimulated IL-6 mRNA expression level at 5 uM incubated for 20 hrs followed by LPS stimulation for 4 hrs in presence of linoleic acid by RT-qPCR analysis; outline: as §1
[8] = target: T3, Polyunsaturated fatty acid lipoxygenase ALOX15 (Mus musculus); experiment: Inhibition of 15-LOX-1 in mouse HT22 cells assessed as protection against glutamate-induced cell death by measuring increase in cell viability at 10 uM incubated up to 8 hrs following glutamate challenge by MTT assay; type: cell-based; conditions: HT-22; outline: as §2

Ki [1]: 3.3 µM
Vmax(app) [2]: 1.5 ×10⁻⁴ abs/s
inhibition [3]: 50%
inhibition [4]: Active
inhibition [7]: Active
Structure (SMILES): CCCCNC(=O)c1cc(-c2ccccc2)sc1N
inhibition [5]: Dose-dependent effect
inhibition [6]: Active
inhibition [8]: Active
